According to ChEMBL document CHEMBL1157562, “Piperazinyl glutamate pyridines as potent orally bioavailable P2Y12 antagonists for inhibition of platelet aggregation” (J Med Chem, 2010):

Columns and labels:
P2Y purinoceptor 12 = P2Y purinoceptor 12 (Homo sapiens, UniProt Q9H244); experiment: Displacement of [33P]ADP from human recombinant P2Y12 receptor expressed in CHO cells; assay type: cell-based
Summary of the method: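 Washed membranes from CHO cells expressing synthetic human P2Y12, incubated 1 h at room temperature with 0.2 nM 33P-MeSADP in 50 mM Tris/100 mM NaCl/1 mM EDTA. Compound was tested as a 7-point 3-fold series in triplicate. Nonspecific binding was defined with 300 nM 2-MeSADP, followed by filtration.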

Platelet = experiment: Relative potency, ratio of IC50 for drug to IC50 for AZD-6140 for platelet aggregation in human platelet rich plasma; assay type: functional
[1] = Antiplatelet aggregation activity against adenosine diphosphate-induced human platelet rich plasma assessed as inhibition of platelet aggregation by turbidimetric method; assay type: functional; details: Homo sapiens, Platelet, Plasma
Summary of the method: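 Human PRP, prepared by two-step centrifugation and adjusted to 330 000 platelets/μL with PPP. Compound was preincubated 5 min at 37 °C in 0.5% DMSO, then 20 μM ADP was added. OD626 was read kinetically for 15 min at 37 °C with mixing between reads.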

Sequence of P2Y purinoceptor 12 (Q9H244 whole entry): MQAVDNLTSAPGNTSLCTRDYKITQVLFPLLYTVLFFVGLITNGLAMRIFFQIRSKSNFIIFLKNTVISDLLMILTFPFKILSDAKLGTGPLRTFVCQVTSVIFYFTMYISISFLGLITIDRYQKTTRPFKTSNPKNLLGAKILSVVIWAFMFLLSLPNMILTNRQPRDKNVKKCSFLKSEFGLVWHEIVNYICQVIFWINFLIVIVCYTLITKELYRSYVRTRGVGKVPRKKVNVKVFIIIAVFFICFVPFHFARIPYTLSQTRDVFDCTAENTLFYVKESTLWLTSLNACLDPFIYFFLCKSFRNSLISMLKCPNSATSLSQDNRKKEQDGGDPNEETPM

Row | SMILES | Ki (P2Y purinoceptor 12) | Ratio IC50 (Platelet) | IC50 [1]
1 | CCCCOC(=O)N1CCN(C(=O)[C@H](CCC(=O)O)NC(=O)c2cc(OC3CCNC3)cc(-c3ccccc3)n2)CC1 (stereo not given in full) | 3.7 nM | 1.3 | 2600 nM
2 | CCCCCOC(=O)N1CCN(C(=O)[C@H](CCC(=O)O)NC(=O)c2cc(C(=O)N(C)CCCN(C)C)cc(-c3ccccc3)n2)CC1 | 8.6 nM | 0.96 | 420 nM
3 | CCCCCOC(=O)N1CCN(C(=O)[C@H](CCC(=O)O)NC(=O)c2cc(OCC3CCN(C(C)=O)CC3)cc(-c3ccccc3)n2)CC1 | 1.3 nM | 1.8 | 1300 nM
4 | CCCCCOC(=O)N1CCN(C(=O)[C@H](CCC(=O)O)NC(=O)c2cc(OCCO)cc(-c3ccccc3)n2)CC1 | 31 nM | 10 | 12000 nM
5 | CCCCCOC(=O)N1CCN(C(=O)[C@H](CCC(=O)O)NC(=O)c2cc(OCC3CCN(C(=O)OCC)CC3)cc(-c3ccccc3)n2)CC1 | 1.3 nM | 5.1 | 7400 nM
6 | CCCCCOC(=O)N1CCN(C(=O)[C@H](CCC(=O)O)NC(=O)c2cc(NCCOC)cc(-c3ccccc3)n2)CC1 | 9.8 nM | 4.9 | 3200 nM
7 | CCCCOC(=O)N1CCN(C(=O)[C@H](CCC(=O)O)NC(=O)c2cc(OCC3CCN(S(=O)(=O)CC)CC3)cc(-c3ccccc3)n2)CC1 | 5.3 nM | 2.8 | 3000 nM
8 | CCCCCOC(=O)N1CCN(C(=O)[C@H](CCC(=O)O)NC(=O)c2cc(OC(=O)N3CCC(OCC)CC3)cc(-c3ccccc3)n2)CC1 | 6 nM | 1.2 | 590 nM
9 | CCCCOC(=O)N1CCN(C(=O)[C@H](CCC(=O)O)NC(=O)c2cc(OC3CCCNC3)cc(-c3ccccc3)n2)CC1 (stereo not given in full) | 6.9 nM | 1.8 | 3900 nM
10 | CCCCCOC(=O)N1CCN(C(=O)[C@H](CCC(=O)O)NC(=O)c2cc(OC(=O)N3CCCCC3)cc(-c3ccccc3)n2)CC1 | 11 nM | 1.3 | 2100 nM
11 | CCCCCCOC(=O)N1CCN(C(=O)[C@H](CCC(=O)O)NC(=O)c2cc(OCCOC)cc(-c3ccccc3)n2)CC1 | 14 nM | 7.1 | 8300 nM
12 | CCCOc1cc(C(=O)N[C@@H](CCC(=O)O)C(=O)N2CCN(C(=O)OCC)CC2)nc(-c2ccccc2)c1 | 120 nM | 46 | 36000 nM
13 | CCCCOC(=O)N1CCN(C(=O)[C@H](CCC(=O)O)NC(=O)c2cc(N3CCOCC3)cc(-c3ccccc3)n2)CC1 | 3.3 nM | 11 | 7200 nM
14 | CCCCCOC(=O)N1CCN(C(=O)[C@H](CCC(=O)O)NC(=O)c2cc(C(=O)N(C)C)cc(-c3ccccc3)n2)CC1 | 2.4 nM | 1 | 1100 nM
15 | CCCCCOC(=O)N1CCN(C(=O)[C@H](CCC(=O)O)NC(=O)c2cc(OC3CCN(S(=O)(=O)CC)CC3)cc(-c3ccccc3)n2)CC1 | 5.1 nM | 5 | 5300 nM
16 | CCCCOC(=O)N1CCN(C(=O)[C@H](CCC(=O)O)NC(=O)c2cc(OCC3CCCNC3)cc(-c3ccccc3)n2)CC1 (stereo not given in full) | 3.7 nM | 0.57 | 1200 nM
17 | CCCCOC(=O)N1CCN(C(=O)[C@H](CCC(=O)O)NC(=O)c2cc(N3CCC(N4CCCC4)CC3)cc(-c3ccccc3)n2)CC1 | 64 nM | 1.7 | 560 nM
18 | CCCCCCOC(=O)N1CCN(C(=O)[C@H](CCC(=O)O)NC(=O)c2cc(OCCO)cc(-c3ccccc3)n2)CC1 | 18 nM | 13 | 21000 nM
19 | CCCCCOC(=O)N1CCN(C(=O)[C@H](CCC(=O)O)NC(=O)c2cc(C(=O)NCCCOC)cc(-c3ccccc3)n2)CC1 | 6.1 nM | 12 | 4600 nM
20 | CCCCOC(=O)N1CCN(C(=O)[C@H](CCC(=O)O)NC(=O)c2cc(N3CCC(N(C)C)CC3)cc(-c3ccccc3)n2)CC1 | 5 nM | 1.4 | 1900 nM
